Sampled rows, rich in hits. Any-hit rate of the full collection: about 1.8%.
M4 PAM – human M4 muscarinic receptor positive allosteric modulators, primary screen, CHO-K1 cells, Fluo-8 calcium fluorescence; actives 0.4% (n = 360,000); CHO-K1 hM4/Gqi5, ACh EC20; 0% = ACh EC20, 100% = maximal ACh; AID 624126, 2012; activation, % at 3 µM;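 active = activation above its plate's cutoff, the mean activation of sample wells plus 3 SD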
M4 ag – human M4 muscarinic receptor agonists, primary screen, CHO-K1 cells, Fluo-8 calcium fluorescence; Muscarinic acetylcholine receptor M4 (Homo sapiens), P08173; actives 0.14% (n = 360,000); CHO-K1 hM4/Gqi5; vehicle 0%, full acetylcholine response 100%; activation, % at 3 µM; AID 624127, 2012;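 active = activation above the run mean over all test wells plus 3 SD, cut at about 32% in these data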;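 note: peak over basal fluorescence ratio per well then scaled between controls; 0% = DMSO wells and 100% = acetylcholine at EC100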
M5 PAM – human M5 muscarinic receptor positive allosteric modulators, primary screen, CHO-K1 cells, Fluo-8 calcium fluorescence | actives 0.3% (n = 360,000) | CHO-K1 hM5, ACh EC20 PAM; 0% = ACh EC20, 100% = ACh EC100 | activation, % at 3 µM;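 active = activation above the run cutoff, the mean activation of all test compounds plus 3 SD, cut at about 18% in these data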
Target sequence (P08912 whole entry, looked up): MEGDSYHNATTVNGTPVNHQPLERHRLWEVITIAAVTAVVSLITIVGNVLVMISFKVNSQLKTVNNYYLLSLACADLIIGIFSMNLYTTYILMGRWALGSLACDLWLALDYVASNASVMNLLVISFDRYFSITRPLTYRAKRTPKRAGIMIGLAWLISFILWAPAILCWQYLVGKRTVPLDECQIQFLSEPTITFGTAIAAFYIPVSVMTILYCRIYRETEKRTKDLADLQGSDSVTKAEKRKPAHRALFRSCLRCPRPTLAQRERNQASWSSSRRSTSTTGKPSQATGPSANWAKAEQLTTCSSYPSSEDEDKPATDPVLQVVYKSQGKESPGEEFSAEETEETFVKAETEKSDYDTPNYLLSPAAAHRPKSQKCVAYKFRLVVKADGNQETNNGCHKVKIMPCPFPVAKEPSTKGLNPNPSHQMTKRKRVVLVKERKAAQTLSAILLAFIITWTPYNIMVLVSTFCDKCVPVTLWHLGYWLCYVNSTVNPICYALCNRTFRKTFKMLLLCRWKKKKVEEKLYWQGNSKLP
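Measured by: Fluo-8 calcium fluorescence; material: human M5 receptor in CHO-K1 cells; schedule: Post-acetylcholine fluorescence recording 140 s; benchmarks: low control EC20 acetylcholine (0%), high control EC100 acetylcholine (100%); read-out: Max/basal fluorescence ratio as % of EC20–EC100 ACh window; compound: single dose, 3 µM nominal final test concentration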
M5 antag – human M5 muscarinic receptor antagonists, primary screen, CHO cells, Fluo-8 calcium fluorescence | Muscarinic acetylcholine receptor M5 (Homo sapiens), P08912 | CHO-hM5 cells, ACh EC80 | inhibition, % at 3 µM | actives 0.59% (n = 360,000) | AID 624040, 2012;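 active = inhibition above a per-plate cutoff, the mean of that plate's test compounds plus 3 SD, cut at about 27% in these data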;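 note: 0% = acetylcholine EC80 with DMSO and 100% = DMSO without agonist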
CHRM4 antagonist – human M4 muscarinic receptor antagonists, primary screen, CHO cells, Fluo-8 calcium fluorescence; actives 0.73% (n = 360,000); inhibition, % at 3 µM; CHO-hM4 cells, ACh EC80; AID 624125, 2012;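 active = inhibition above its plate's cutoff, the mean inhibition of sample wells plus 3 SD, cut at about 27% in these data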;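 note: 0% = acetylcholine EC80 with DMSO and 100% = DMSO without agonist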
CHRM5 agonist – human M5 muscarinic receptor agonists, primary screen, CHO-K1 cells, Fluo-8 calcium fluorescence; Muscarinic acetylcholine receptor M5 (Homo sapiens), P08912; CHO-K1 hM5 cells; 0% DMSO wells, 100% maximal acetylcholine response; activation, % at 3 µM; actives 0.19% (n = 360,000);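 active = activation above the run's mean over test compounds plus 3 SD, cut at about 23% in these data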;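 note: signal is peak over basal fluorescence ratio across the kinetic read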
The depositor's hits bear a star; . = not tested or not shown.

SMILES	M4 PAM	M4 ag	M5 PAM	M5 antag	CHRM4 antagonist	CHRM5 agonist
CCCCCCCCCCCCCCCC[N+](C)(C)CCl	-10	2	-45	29*	35*	-11
Cc1ccc(N(CC(=O)NCCc2ccccc2)C(=O)c2csnn2)cc1	1	1	-2	6	12	-2
CC(C)c1ccc(NC(=O)c2ccc(NS(C)(=O)=O)cc2)cc1	2	2	4	-1	0	-9
Cc1cc(=O)[nH]c(-n2ncc(C#N)c2N)n1	13	2	1	-10	-4	-1
COc1ccc(-c2ccc(C(=O)Nc3cccc(NS(C)(=O)=O)c3)c3occc23)c(C)c1	-8	7	-15	15	31*	-1
Cc1ccc(C2(c3ccccc3)NC(=O)N(CC(=O)NCc3ccco3)C2=O)cc1C (configuration not stated)	-3	-1	18*	-11	-1	-10
Cc1nc2ccccn2c1C(=O)NNS(=O)(=O)c1ccc(C(C)(C)C)cc1	-1	13	-17	28*	9	6
COc1ccc(CNC(=O)CSCc2ccccc2Cl)cc1	9	1	2	-15	-7	-1
Cc1c(NC(=O)C(C)OC(=O)CCC2CCCC2)c(=O)n(-c2ccccc2)n1C (configuration not stated)	-2	2	0	9	0	-1
CC[n+]1c(C)cc(C)n1-c1ccccc1	2	1	-3	2	-11	-11
O=[N+]([O-])c1ccc(/C=C/C2=NN(c3ccccc3)C(c3ccco3)C2)o1 (configuration not stated)	-15	28	-24	52*	26	58*
CC(C)c1nc2ccc(Br)cn2c1NC1CCCC1	2	0	5	7	-4	-3
CC(C)CC1=NN2C(=N)/C(=C\c3coc4ccccc4c3=O)C(=O)N=C2S1	-23	63*	-25	48*	9	158*
NC(=S)NC(=O)/C=C/c1ccccc1	-1	1	-3	10	10	2
CC(=O)Nc1scc(C)c1-c1nc2ccccc2s1	-6	0	-3	10	-5	-4
CCCCC1CCC(c2nc(-c3ccccn3)no2)CC1 (configuration not stated)	18	-1	2	1	-1	1
CSc1ccccc1CNc1nc(NCC2CC2)nc2ccsc12	-11	15	-16	30*	18	3
CCCCCc1ccc(OCCC[n+]2ccccc2)c(CCCCC)c1	-48	0	-30	32*	32*	-21
COC(=O)NNS(=O)(=O)c1ccc(C)cc1	-2	0	0	-3	-7	2
CCN1C[C@@H]2[C@@H]3C(=O)N(C)C(=O)[C@@H]3[C@](C)(C1=O)N2C(=O)c1ccc(C(F)(F)F)cc1	0	1	-6	18	6	1
CCOc1ccccc1C(=O)OCC(=O)NCCNC(=O)COC(=O)c1ccccc1OCC	-3	2	38*	21	5	2
COc1cc2c(cc1OC)CN(C(=O)c1ccc(S(=O)(=O)N3CCCCC3)cc1)CC2	11	2	-3	4	-9	-4
O=C(COc1ccc(-c2ccccc2)cc1)NNC(=O)NC1CCCCC1	-21	3	-6	-2	87*	-2
CNc1nc(NCCOc2ccccc2Cl)c2sccc2n1	-10	30	-13	10	-7	11
CCc1nc2ccccc2c(C(=O)Nc2cccc(C)c2)c1C	-2	0	5	0	9	4
SMILES	M4 PAM	M4 ag	M5 PAM	M5 antag	CHRM4 antagonist	CHRM5 agonist
Cc1ccc(N2C(=O)N(CC(=O)Nc3ccc(C)c(C)c3[N+](=O)[O-])C(=O)C2C)cc1 (configuration not stated)	1	2	-6	22	4	0
CC1CCN(S(=O)(=O)c2ccc(NC(=O)c3ccccc3F)cc2)CC1	-8	6	-1	11	-1	1
CC(C)n1nnnc1SCC(=O)N1CCOCC1	8	0	5	-3	28*	-2
Cc1ccc(S(=O)(=O)N2CCC(C)CC2)cc1[N+](=O)[O-]	10	1	6	-8	-8	-2
Cc1nnsc1C(=O)N1CCCC(C)(C(=O)NS(=O)(=O)C2CC2)C1 (configuration not stated)	20*	2	-1	-5	-13	0
CC[C@H]1OC(=O)[C@H](C)[C@@H](O[C@H]2C[C@@](C)(OC)[C@@H](O)[C@H](C)O2)[C@H](C)[C@@H](O[C@@H]2O[C@H](C)C[C@H](N(C)C)[C@H]2O)[C@](C)(O)C[C@@H](C)C(=NOCOCCOC)[C@H](C)[C@@H](O)[C@]1(C)O	-4	0	1	3	-4	0
COc1cc(/C=C(\C#N)C(=O)Nc2ccc3c(c2)OCCO3)ccc1O	-4	5	-8	4	-11	5
Cc1csc(SCC(=O)Nc2sc3c(c2C#N)CCC3)n1	4	-1	5	-3	4	0
CCC1CCCCN1CCCNC(=O)C1CCCN(c2nn3c(=O)cc(C)nc3s2)C1 (configuration not stated)	-5	1	-2	-11	1	-9
CCN(CC)CCC(=O)N1c2ccccc2Sc2ccc(Cl)cc21	-18	1	-19	99*	98*	-1
NCCCCCc1cn(CC(=O)NCCCCCCCCCCC(=O)N2CCNCC2)nn1	23*	1	4	-4	-12	-4
O=C1c2c(-c3ccc(Br)cc3)noc2CCN1Cc1cn(Cc2cccnc2)nn1	2	12	-8	7	-4	2
Cc1ccc(C(C)C)c(OCCn2ccnc2C)c1	-17	5	-17	57*	52*	-7
O=C(CN1C(=O)c2ccccc2S1(=O)=O)c1ccc2c(c1)OCCO2	-2	2	21*	-16	-7	2

Assay outcomes: PubChem, The Scripps Research Institute Molecular Screening Center
